# According to ChEMBL document CHEMBL2396536, “Curcuminoids block TGF-β signaling in human breast cancer cells and limit osteolysis in a murine model of breast cancer bone metastasis” (J Nat Prod, 2013):
# The source made the active and inactive calls. The rule behind the calls is not given here.
# How the values were obtained:
# Mus musculus [1] = assay: Toxicity in human MDA-MB-231 cells xenografted athymic nude mouse left cardiac ventricle assessed as effect on spleen weight at 50 mg/kg, ip administered every other day for 3 weeks (reference value: 0.134 +/- 0.02 gram); format: organism-based; parameters: dose 50 mg/kg, route intraperitoneal; conditions: in vivo, 504 h
# MDA-MB-231 [2] = assay: Cytotoxicity against human MDA-MB-231 cells assessed as cell viability by MTT assay; format: cell-based
# How it was run: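 MDA-MB-231 plated at 5 × 10^4 cells/cm2 and held overnight in DMEM with 10% FBS at 37°C and 5% CO2. Pre-incubated 4 h with compound in 2% FBS DMEM, then medium refreshed with TGF-β1 (5 ng/mL) for 24 h. Cell number read by MTT reduction.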
# Mus musculus [3] = assay: Toxicity in human MDA-MB-231 cells xenografted athymic nude mouse left cardiac ventricle assessed as effect on platelets at 25 mg/kg, ip administered every other day for 3 weeks (reference value: 513 +/- 54 K/uL); format: organism-based, Heart; parameters: dose 25 mg/kg, route intraperitoneal; conditions: in vivo, 504 h
# MDA-MB-231 [4] = assay: Inhibition of osteolytic bone metastases in human MDA-MB-231 cells xenografted in athymic nude mouse left cardiac ventricle assessed as effect on tumor burden at 25 to 50 mg/kg, ip administered every other day for 3 weeks by histological analysis; format: functional, organism-based; conditions: Heart left ventricle
# How it was run: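 Intracardiac MDA-MB-231 model in female nude mice, dosed ip every other day for 21 days, n = 11/group. Hindlimbs harvested day 21, formalin-fixed and EDTA-decalcified. Tumor area measured blinded on mid-sagittal 5 μm H&E sections of tibiae and femora at 10x magnification.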
# Mus musculus [5] = assay: Toxicity in human MDA-MB-231 cells xenografted athymic nude mouse left cardiac ventricle assessed as effect on spleen weight at 25 mg/kg, ip administered every other day for 3 weeks (reference value: 0.134 +/- 0.02 gram); format: organism-based; parameters: dose 25 mg/kg, route intraperitoneal; conditions: in vivo, 504 h
# Mus musculus [6] = assay: Toxicity in human MDA-MB-231 cells xenografted athymic nude mouse left cardiac ventricle assessed as effect on alanine aminotransferase at 50 mg/kg, ip administered every other day for 3 weeks (reference value: 7.04 +/- 2.2 U/L); format: organism-based, Heart; parameters: dose 50 mg/kg, route intraperitoneal; conditions: in vivo, 504 h
# [7] = target: MAP kinase p38 (Homo sapiens) (UniProt O15264+Q15759+Q16539+P53778); assay: Inhibition of TGF-beta-induced p38 phosphorylation in human MDA-MB-231 cells treated 12 hrs before TGF-beta challenge measured after 1 hr by Western blotting; format: cell-based
# How it was run: (§1)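 Subconfluent MDA-MB-231 pre-treated 12 h with compound (80 μM), then TGF-β (5 ng/mL) for 1 h. RIPA whole-cell lysates (18 μg) run on SDS-PAGE and transferred to PVDF. Probed with rabbit anti-phospho-Smad2, phospho-Smad3, phospho-p38 or Ets-1 (1:1000, overnight, 4 °C). β-actin used as loading control. Chemiluminescent detection; three independent experiments.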
# Mus musculus [8] = assay: Toxicity in human MDA-MB-231 cells xenografted athymic nude mouse left cardiac ventricle assessed as effect on liver weight at 50 mg/kg, ip administered every other day for 3 weeks (reference value: 1 +/- 0.10 gram); format: organism-based, Heart; parameters: dose 50 mg/kg, route intraperitoneal; conditions: in vivo, 504 h
# MDA-MB-231 [9] = assay: Inhibition of osteolytic bone metastases in human MDA-MB-231 cells xenografted in athymic nude mouse left cardiac ventricle assessed as improvement in host survival at 25 to 50 mg/kg, ip administered every other day for 3 weeks measured on day 16 relative to vehicle-treated control; format: functional, organism-based; conditions: Heart left ventricle
# How it was run: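 Intracardiac MDA-MB-231 nude mice (n = 11/group) dosed ip every other day for 3 weeks. Survival shown by Kaplan–Meier and analyzed by logrank test with post-hoc logrank test for trend.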
# MDA-MB-231 [10] = assay: Inhibition of osteolytic bone metastases in human MDA-MB-231 cells xenografted in athymic nude mouse left cardiac ventricle assessed as reduction of bone lysis at 25 to 50 mg/kg, ip administered every other day for 3 weeks measured on day 21; format: functional, Heart left ventricle; conditions: dose mg/kg 25-50; route intraperitoneal
# How it was run: (§2)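 Four-week female athymic nude mice inoculated with 1 × 10^5 MDA-MB-231 cells in 0.1 mL PBS into the left cardiac ventricle. Dosed ip at 25 or 50 mg/kg or vehicle every other day from day 1 for 21 days, n = 11/group. Lytic lesion area quantified on radiographs on days 12, 16 and 21. Two-way ANOVA with Bonferroni.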
# Mus musculus [11] = assay: Toxicity in human MDA-MB-231 cells xenografted athymic nude mouse left cardiac ventricle assessed as effect on white blood cells at 50 mg/kg, ip administered every other day for 3 weeks (reference value: 5.84 +/- 1.3 K/uL); conditions: in vivo, 504 h
# MDA-MB-231 [12] = assay: Inhibition of TGF-beta-induced PTHrP secretion in human MDA-MB-231 cells at 100 uM treated 4 hrs before TGF-beta challenge measured after 24 hrs by radioimmunoassay; format: functional, cell-based
# How it was run: (§3)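 MDA-MB-231 plated at 5 × 10^4 cells/cm2 and held overnight in DMEM with 10% FBS. Pre-treated 4 h with compound (0.1–100 μM in methods; 0.1–300 μM in legend) in 2% FBS, then recombinant human TGF-β1 (5 ng/mL) or medium alone for 24 h. PTHrP measured in conditioned media by radioimmunoassay, n = 4 wells/group. IC50 from four-parameter logistic fit.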
# Mus musculus [13] = assay: Toxicity in human MDA-MB-231 cells xenografted athymic nude mouse left cardiac ventricle assessed as effect on alanine aminotransferase at 25 mg/kg, ip administered every other day for 3 weeks (reference value: 7.04 +/- 2.2 U/L); format: organism-based, Heart; parameters: dose 25 mg/kg, route intraperitoneal; conditions: in vivo, 504 h
# MDA-MB-231 [14] = assay: Inhibition of TGF-beta-induced Ets-1 expression in human MDA-MB-231 cells treated 12 hrs before TGF-beta challenge measured after 1 hr by Western blotting
# MDA-MB-231 [15] = assay: Inhibition of osteolytic bone metastases in human MDA-MB-231 cells xenografted in athymic nude mouse left cardiac ventricle assessed as reduction of bone-tumor interface at 25 mg/kg, ip administered every other day for 3 weeks; format: functional; conditions: MDA-MB-231, Heart left ventricle, 504 h, route intraperitoneal
# How it was run: (§4)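 Intracardiac MDA-MB-231 model in nude mice, dosed ip every other day for 21 days. Mid-sagittal tibia and femur sections TRAP-stained. TRAP+ multinucleated (>3 nuclei) cells counted at 40x along the tumor-bone interface. Expressed as osteoclasts per mm of interface.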
# Mus musculus [16] = assay: Toxicity in human MDA-MB-231 cells xenografted athymic nude mouse left cardiac ventricle assessed as effect on platelets at 50 mg/kg, ip administered every other day for 3 weeks (reference value: 513 +/- 54 K/uL); format: organism-based, Heart; parameters: dose 50 mg/kg, route intraperitoneal; conditions: in vivo, 504 h
# MDA-MB-231 [17] = assay: Inhibition of osteolytic bone metastases in human MDA-MB-231 cells xenografted in athymic nude mouse left cardiac ventricle assessed as reduction of bone-tumor interface at 50 mg/kg, ip administered every other day for 3 weeks; format: functional; conditions: MDA-MB-231, Heart left ventricle, 504 h, route intraperitoneal; how it was run: as §4
# Mus musculus [18] = assay: Toxicity in human MDA-MB-231 cells xenografted athymic nude mouse left cardiac ventricle assessed as effect on white blood cells at 25 mg/kg, ip administered every other day for 3 weeks (reference value: 5.84 +/- 1.3 K/uL); conditions: in vivo, 504 h
# Mus musculus [19] = assay: Toxicity in human MDA-MB-231 cells xenografted athymic nude mouse left cardiac ventricle assessed as effect on liver weight at 25 mg/kg, ip administered every other day for 3 weeks (reference value: 1 +/- 0.10 gram); format: organism-based, Heart; parameters: dose 25 mg/kg, route intraperitoneal; conditions: in vivo, 504 h
# MDA-MB-231 [20] = assay: Inhibition of osteolytic bone metastases in human MDA-MB-231 cells xenografted in athymic nude mouse left cardiac ventricle assessed as improvement in body weight at 25 to 50 mg/kg, ip administered every other day for 3 weeks measured on day 16 relative to vehicle-treated control; format: functional, organism-based; conditions: Heart left ventricle
# [21] = target: Mothers against decapentaplegic homolog 3 (Homo sapiens) (UniProt P84022); assay: Inhibition of TGF-beta-induced Smad3 phosphorylation in human MDA-MB-231 cells treated 12 hrs before TGF-beta challenge measured after 1 hr by Western blotting; format: cell-based; how it was run: as §1
# Mothers against decapentaplegic homolog 3 (Homo sapiens), sequence (P84022 2-425 limits assumed): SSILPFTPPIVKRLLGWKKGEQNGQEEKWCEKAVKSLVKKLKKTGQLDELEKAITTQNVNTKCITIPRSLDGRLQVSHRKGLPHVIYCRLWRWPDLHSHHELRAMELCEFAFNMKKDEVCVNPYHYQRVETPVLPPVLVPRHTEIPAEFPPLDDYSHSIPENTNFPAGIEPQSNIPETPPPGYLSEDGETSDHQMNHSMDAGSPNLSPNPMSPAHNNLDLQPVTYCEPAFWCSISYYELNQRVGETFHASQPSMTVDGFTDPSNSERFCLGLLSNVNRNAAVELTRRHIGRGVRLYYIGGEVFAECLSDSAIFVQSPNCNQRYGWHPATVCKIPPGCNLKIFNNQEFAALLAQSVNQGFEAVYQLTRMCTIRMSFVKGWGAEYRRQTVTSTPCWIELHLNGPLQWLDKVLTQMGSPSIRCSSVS
# Mus musculus [22] = assay: Toxicity in human MDA-MB-231 cells xenografted athymic nude mouse left cardiac ventricle assessed as effect on hematocrit at 50 mg/kg, ip administered every other day for 3 weeks (reference value: 30.2 +/- 1.5%); format: organism-based, Heart; parameters: dose 50 mg/kg, route intraperitoneal; conditions: in vivo, 504 h
# MDA-MB-231 [23] = assay: Inhibition of TGF-beta-induced PTHrP secretion in human MDA-MB-231 cells treated 4 hrs before TGF-beta challenge measured after 24 hrs by radioimmunoassay; format: functional, cell-based; how it was run: as §3
# Mus musculus [24] = assay: Toxicity in human MDA-MB-231 cells xenografted athymic nude mouse left cardiac ventricle assessed as effect on hematocrit at 25 mg/kg, ip administered every other day for 3 weeks (reference value: 30.2 +/- 1.5%); format: organism-based, Heart; parameters: dose 25 mg/kg, route intraperitoneal; conditions: in vivo, 504 h
# Mus musculus [25] = assay: Effect on orthotopic tumor mass in human MDA-MB-231 cells xenografted athymic nude mouse mammary fat pad at 25 to 50 mg/kg, ip administered every other day for 3 weeks
# Mus musculus [26] = assay: Toxicity in human MDA-MB-231 cells xenografted athymic nude mouse left cardiac ventricle assessed as effect on bone-forming osteoblast cell at 25 to 50 mg/kg, ip administered every other day for 3 weeks; format: organism-based, Heart; parameters: dose 25-50 mg/kg, route intraperitoneal; conditions: in vivo, 504 h
# [27] = target: Mothers against decapentaplegic homolog 2 (Homo sapiens) (UniProt Q15796); assay: Inhibition of TGF-beta-induced Smad2 phosphorylation in human MDA-MB-231 cells treated 12 hrs before TGF-beta challenge measured after 1 hr by Western blotting; format: cell-based; how it was run: as §1
# Mothers against decapentaplegic homolog 2 (Homo sapiens), sequence (Q15796 whole entry): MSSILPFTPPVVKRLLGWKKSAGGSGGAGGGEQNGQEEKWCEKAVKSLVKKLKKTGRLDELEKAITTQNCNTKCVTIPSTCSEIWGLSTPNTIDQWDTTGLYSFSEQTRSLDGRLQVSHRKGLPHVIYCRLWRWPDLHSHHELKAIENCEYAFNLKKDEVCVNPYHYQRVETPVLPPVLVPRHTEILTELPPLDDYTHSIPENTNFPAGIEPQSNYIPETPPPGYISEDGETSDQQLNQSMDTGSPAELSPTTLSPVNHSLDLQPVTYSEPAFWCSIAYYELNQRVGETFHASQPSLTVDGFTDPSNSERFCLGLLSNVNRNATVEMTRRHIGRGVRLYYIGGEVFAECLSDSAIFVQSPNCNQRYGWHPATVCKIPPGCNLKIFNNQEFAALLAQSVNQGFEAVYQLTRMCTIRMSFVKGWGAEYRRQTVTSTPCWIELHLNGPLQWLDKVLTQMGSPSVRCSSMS
# MDA-MB-231 [28] = assay: Inhibition of osteolytic bone metastases in human MDA-MB-231 cells xenografted in athymic nude mouse left cardiac ventricle assessed as reduction in lytic bone lesion area at 25 to 50 mg/kg, ip administered every other day for 3 weeks measured on day 21 relative to control; format: functional, Heart left ventricle; conditions: dose mg/kg 25-50; route intraperitoneal; how it was run: as §2
# MDA-MB-231 [29] = assay: Inhibition of osteolytic bone metastases in human MDA-MB-231 cells xenografted in athymic nude mouse left cardiac ventricle assessed as reduction in lytic bone lesion area at 25 to 50 mg/kg, ip administered every other day for 3 weeks measured on day 16 relative to control; format: functional, Heart left ventricle; conditions: dose mg/kg 25-50; route intraperitoneal; how it was run: as §2
smiles,measurement,setting,value
O=C(/C=C/c1ccc(O)cc1)CC(=O)/C=C/c1ccc(O)cc1 [BISDEMETHOXYCURCUMIN],Activity,Mus musculus [1],0.139 g
same,MTC,MDA-MB-231 [2],82 µM
same,Activity,Mus musculus [3],485 K/uL
same,inhibition,MDA-MB-231 [4],inactive
same,Activity,Mus musculus [5],0.129 g
same,Activity,Mus musculus [6],5.02 U/L
same,inhibition,[7],inactive
same,Activity,Mus musculus [8],1.1 g
same,Activity,MDA-MB-231 [9],Active
same,inhibition (INH),MDA-MB-231 [10],>50%
same,Activity,Mus musculus [11],6.83 K/uL
same,inhibition,MDA-MB-231 [12],Active
same,Activity,Mus musculus [13],7.13 U/L
same,inhibition,MDA-MB-231 [14],Active
same,inhibition in vivo at 25 mg/kg,MDA-MB-231 [15],53%
same,Activity,Mus musculus [16],589 K/uL
same,inhibition in vivo at 50 mg/kg,MDA-MB-231 [17],48%
same,Activity,Mus musculus [18],4.69 K/uL
same,Activity,Mus musculus [19],0.987 g
same,Activity,MDA-MB-231 [20],Active
same,inhibition,[21],Active
same,Activity,Mus musculus [22],31.1%
same,IC50,MDA-MB-231 [23],24 µM
same,inhibition,MDA-MB-231 [23],Dose-dependent effect
same,minimal effective concentration,MDA-MB-231 [23]; read-out: MEC,13 µM
same,Activity,Mus musculus [24],30.6%
same,Activity,Mus musculus [25],inactive
same,Activity,Mus musculus [26],Non-toxic
same,inhibition,[27],Active
same,inhibition (INH),MDA-MB-231 [28],57%
same,inhibition (INH),MDA-MB-231 [29],51%
